Activity calls are given as the source filed them. The calls are words filed in the database; no cut-off is given here.
Experiments:
[1] = biological target: T1, Transient receptor potential cation channel subfamily V member 3 (Homo sapiens) (UniProt Q8NET8); test: Agonist activity at human TRPV3 expressed in HEK293T cells assessed as intracellular Ca2+ influx at 100 uM by Fluo-4 AM staining-based fluorescence analysis; assay type: cell-based; details: HEK-293T
T1 sequence (whole entry): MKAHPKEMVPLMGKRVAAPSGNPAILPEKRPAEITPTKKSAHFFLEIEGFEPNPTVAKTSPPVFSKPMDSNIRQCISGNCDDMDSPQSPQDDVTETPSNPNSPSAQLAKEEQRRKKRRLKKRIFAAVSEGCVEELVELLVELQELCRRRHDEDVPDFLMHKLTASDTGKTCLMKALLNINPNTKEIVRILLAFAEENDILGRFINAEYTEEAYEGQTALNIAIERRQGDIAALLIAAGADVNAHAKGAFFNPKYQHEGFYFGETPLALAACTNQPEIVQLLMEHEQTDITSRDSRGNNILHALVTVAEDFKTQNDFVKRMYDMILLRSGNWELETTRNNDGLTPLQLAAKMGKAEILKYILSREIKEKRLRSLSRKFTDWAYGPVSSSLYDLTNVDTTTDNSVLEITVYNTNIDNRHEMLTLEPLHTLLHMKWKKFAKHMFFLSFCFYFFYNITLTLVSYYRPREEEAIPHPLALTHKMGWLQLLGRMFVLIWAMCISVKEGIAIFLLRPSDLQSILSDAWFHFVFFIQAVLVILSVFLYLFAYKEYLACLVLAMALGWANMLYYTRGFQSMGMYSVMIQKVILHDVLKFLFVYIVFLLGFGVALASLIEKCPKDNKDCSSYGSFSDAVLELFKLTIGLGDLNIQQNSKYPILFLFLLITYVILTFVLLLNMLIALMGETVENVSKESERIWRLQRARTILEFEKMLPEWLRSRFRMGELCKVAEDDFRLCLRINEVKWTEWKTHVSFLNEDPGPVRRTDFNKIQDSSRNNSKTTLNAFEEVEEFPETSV
Procedure, shortened: (§1)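 hTRPV3 transiently expressed in HEK293T; loading and assay at 25 °C, Fluo-4 with probenecid buffer pH 7.4. Agonist 100 and 300 μM menthol, 5 μM ruthenium red as reference; 100 μM compound alone or pretreated 3 min. Data as % of 1000 μM menthol.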

[2] = biological target: T2, Transient receptor potential cation channel subfamily A member 1 (Homo sapiens, UniProt O75762); test: Agonist activity at TRPA1 isolated from human W138 cells expressed in HEK293T cells assessed as intracellular Ca2+ influx at 10 to 100 uM by Fluo-4 AM staining-based fluorescence analysis relative to allylisothiocyanate; assay type: cell-based
T2 sequence (O75762 whole entry): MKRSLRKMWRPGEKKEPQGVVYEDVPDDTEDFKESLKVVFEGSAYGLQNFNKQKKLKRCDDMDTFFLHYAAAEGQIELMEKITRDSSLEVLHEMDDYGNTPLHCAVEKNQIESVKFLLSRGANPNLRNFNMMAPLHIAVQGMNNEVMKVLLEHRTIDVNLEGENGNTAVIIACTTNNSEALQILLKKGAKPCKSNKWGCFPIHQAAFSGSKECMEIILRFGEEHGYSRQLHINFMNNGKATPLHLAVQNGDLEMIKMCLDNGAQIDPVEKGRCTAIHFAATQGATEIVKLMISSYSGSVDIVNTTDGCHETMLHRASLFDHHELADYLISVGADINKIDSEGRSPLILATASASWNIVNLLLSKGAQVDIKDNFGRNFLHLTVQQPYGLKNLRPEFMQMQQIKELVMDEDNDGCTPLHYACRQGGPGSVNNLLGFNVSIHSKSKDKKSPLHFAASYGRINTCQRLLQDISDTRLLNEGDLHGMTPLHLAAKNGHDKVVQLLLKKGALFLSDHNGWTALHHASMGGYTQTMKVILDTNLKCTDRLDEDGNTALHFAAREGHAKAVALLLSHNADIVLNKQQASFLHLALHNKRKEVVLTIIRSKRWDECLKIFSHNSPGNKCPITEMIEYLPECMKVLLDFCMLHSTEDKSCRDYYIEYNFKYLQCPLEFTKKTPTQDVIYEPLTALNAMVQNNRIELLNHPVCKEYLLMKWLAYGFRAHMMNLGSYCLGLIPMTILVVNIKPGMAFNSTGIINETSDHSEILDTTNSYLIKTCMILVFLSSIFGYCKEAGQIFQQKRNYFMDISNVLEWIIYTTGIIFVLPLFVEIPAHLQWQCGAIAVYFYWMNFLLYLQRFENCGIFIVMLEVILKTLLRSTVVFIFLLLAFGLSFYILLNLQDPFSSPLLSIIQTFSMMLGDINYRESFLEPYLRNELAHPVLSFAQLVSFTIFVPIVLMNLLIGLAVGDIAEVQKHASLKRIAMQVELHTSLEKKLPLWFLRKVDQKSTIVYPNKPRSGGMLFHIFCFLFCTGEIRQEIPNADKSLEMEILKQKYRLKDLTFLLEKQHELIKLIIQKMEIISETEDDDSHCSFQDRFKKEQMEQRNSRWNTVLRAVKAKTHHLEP
Procedure, shortened: (§2)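 Tetracycline-induced (1 μg/mL) stable hTRPA1 in HEK T-REx cells, Fluo-4 AM loaded (3 μM, 1 h, 37 °C) in HEPES buffer pH 7.4 with probenecid; Ca2+ read at 37 °C. Compound 0.01−100 μM; HC-030031 30 μM pretreated 3 min. Responses as % of 5 μM ionomycin or of 100 μM AITC; TREx cells without TRPA1 as control; n = 4−8.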

[3] = biological target: T2, Transient receptor potential cation channel subfamily A member 1; test: Agonist activity at TRPA1 isolated from human W138 cells expressed in HEK293T cells assessed as intracellular Ca2+ influx at 100 uM by Fluo-4 AM staining-based fluorescence analysis; assay type: cell-based; procedure, shortened: as §2
[4] = biological target: T3, Transient receptor potential cation channel subfamily V member 1 (Homo sapiens, UniProt Q8NER1); test: Antagonist activity at human brain TRPV1 expressed in HEK293T cells assessed as inhibition of heat-induced intracellular Ca2+ influx measured for 42 mins by fluorescence-based assay; assay type: cell-based, HEK-293T
T3 sequence (Q8NER1 whole entry): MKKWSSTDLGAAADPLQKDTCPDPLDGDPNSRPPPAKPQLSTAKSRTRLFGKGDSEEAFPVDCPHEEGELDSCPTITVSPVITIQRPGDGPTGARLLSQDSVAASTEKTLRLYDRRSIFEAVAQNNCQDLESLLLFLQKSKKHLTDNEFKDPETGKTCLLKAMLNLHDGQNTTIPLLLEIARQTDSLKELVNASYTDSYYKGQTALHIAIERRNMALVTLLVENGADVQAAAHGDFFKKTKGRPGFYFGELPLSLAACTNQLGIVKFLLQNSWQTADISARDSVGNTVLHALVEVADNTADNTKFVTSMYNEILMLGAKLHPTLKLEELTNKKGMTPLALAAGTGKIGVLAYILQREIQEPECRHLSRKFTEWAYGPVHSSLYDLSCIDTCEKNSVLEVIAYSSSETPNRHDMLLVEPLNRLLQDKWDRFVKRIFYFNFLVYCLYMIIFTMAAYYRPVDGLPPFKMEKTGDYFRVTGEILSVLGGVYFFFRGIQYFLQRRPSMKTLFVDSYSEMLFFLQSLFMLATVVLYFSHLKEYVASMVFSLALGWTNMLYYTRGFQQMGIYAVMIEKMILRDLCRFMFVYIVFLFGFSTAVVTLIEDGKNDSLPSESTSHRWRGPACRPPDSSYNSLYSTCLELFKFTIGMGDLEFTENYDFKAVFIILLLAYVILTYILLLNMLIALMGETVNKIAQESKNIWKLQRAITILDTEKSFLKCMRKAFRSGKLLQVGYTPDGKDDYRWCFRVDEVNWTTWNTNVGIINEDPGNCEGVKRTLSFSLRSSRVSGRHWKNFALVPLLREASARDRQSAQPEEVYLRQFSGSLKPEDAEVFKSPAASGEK
Procedure, shortened: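 hTRPV1-HEK293T, Fluo-4 loaded; antagonist pretreated 3 min, plate heated from 40 to 45 °C, Ca2+ signal recorded 42 min. Data as % of heat response; IC50 from dose curve; n = 4−10.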

[5] = biological target: T3, Transient receptor potential cation channel subfamily V member 1; test: Antagonist activity at human brain TRPV1 expressed in HEK293T cells assessed as inhibition of proton-induced intracellular Ca2+ influx at 10 uM by fluorescence-based assay; details: HEK-293T
[6] = biological target: Transient receptor potential cation channel subfamily M member 8 (Mus musculus) (UniProt Q8R4D5); test: (§3) Antagonist at TRPM8 isolated from mouse dorsal root ganglion cells expressed in HEK T-REx cells assessed as inhibition of menthol-induced intracellular Ca2+ influx by fluorescence-based assay; assay type: cell-based
Sequence of Transient receptor potential cation channel subfamily M member 8 (Mus musculus) (Q8R4D5 whole entry): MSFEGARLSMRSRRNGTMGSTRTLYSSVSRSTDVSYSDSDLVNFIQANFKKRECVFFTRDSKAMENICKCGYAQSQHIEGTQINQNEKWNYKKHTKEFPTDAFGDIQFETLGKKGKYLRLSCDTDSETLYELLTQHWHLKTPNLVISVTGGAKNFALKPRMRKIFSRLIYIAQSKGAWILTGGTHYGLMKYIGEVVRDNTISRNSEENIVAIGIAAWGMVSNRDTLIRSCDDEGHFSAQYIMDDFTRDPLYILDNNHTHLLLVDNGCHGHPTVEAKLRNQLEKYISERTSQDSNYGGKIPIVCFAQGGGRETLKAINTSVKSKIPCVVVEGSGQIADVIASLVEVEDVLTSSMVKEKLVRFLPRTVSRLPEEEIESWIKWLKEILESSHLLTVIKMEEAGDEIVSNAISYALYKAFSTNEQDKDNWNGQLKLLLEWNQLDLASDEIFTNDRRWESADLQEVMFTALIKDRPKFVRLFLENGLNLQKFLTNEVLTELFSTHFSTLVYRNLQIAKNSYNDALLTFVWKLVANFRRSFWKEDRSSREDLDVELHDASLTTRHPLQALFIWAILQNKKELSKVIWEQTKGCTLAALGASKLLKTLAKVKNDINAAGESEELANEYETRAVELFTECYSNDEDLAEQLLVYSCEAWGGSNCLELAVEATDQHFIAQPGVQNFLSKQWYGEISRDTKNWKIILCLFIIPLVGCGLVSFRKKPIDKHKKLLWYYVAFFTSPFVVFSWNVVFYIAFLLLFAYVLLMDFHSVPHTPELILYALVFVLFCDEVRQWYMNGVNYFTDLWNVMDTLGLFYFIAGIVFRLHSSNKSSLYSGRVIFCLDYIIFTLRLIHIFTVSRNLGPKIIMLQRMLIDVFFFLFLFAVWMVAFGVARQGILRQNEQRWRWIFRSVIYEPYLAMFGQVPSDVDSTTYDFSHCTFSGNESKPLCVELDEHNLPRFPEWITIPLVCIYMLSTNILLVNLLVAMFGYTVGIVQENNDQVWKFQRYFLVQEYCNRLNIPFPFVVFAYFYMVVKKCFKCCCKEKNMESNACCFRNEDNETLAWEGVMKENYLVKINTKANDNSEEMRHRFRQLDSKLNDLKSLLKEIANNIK
Procedure, shortened: (§4)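 Tetracycline-induced mTRPM8 in HEK T-REx, Fluo-4 Ca2+ at 37 °C. Antagonists (e.g. 0.01−100 μM, CNA up to 500 μM) preincubated 3 min before 10 μM menthol. IC50 from dose−inhibition curves, data as % of 10 μM menthol; n = 4−12.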

[7] = biological target: T4, Transient receptor potential cation channel subfamily M member 8 (Mus musculus, UniProt Q8R4D5); test: as §3; assay type: cell-based; procedure, shortened: as §4
T4 sequence (Q8R4D5 whole entry): as above

[8] = biological target: Transient receptor potential cation channel subfamily M member 8 (Mus musculus) (UniProt Q8R4D5); details: Dorsal root ganglion, HEK T-REx, 3 to 30 uM
[9] = biological target: Transient receptor potential cation channel subfamily M member 8 (Mus musculus) (UniProt Q8R4D5); details: Dorsal root ganglion, HEK T-REx, 10 to 50 uM
[10] = biological target: Transient receptor potential cation channel subfamily M member 8 (Mus musculus) (UniProt Q8R4D5); details: Dorsal root ganglion, HEK T-REx, 100 uM
[11] = biological target: T2, Transient receptor potential cation channel subfamily A member 1; test: Agonist activity at TRPA1 isolated from human W138 cells expressed in HEK293T cells assessed as intracellular Ca2+ influx at 100 uM by Fluo-4 AM staining-based fluorescence analysis in presence of antagonist HC-030031; assay type: cell-based; procedure, shortened: as §2
[12] = biological target: T1, Transient receptor potential cation channel subfamily V member 3 (Homo sapiens); test: Antagonist activity at human TRPV3 expressed in HEK293T cells assessed as menthol-induced intracellular Ca2+ influx at 100 uM by Fluo-4 AM staining-based fluorescence analysis; assay type: cell-based; details: HEK-293T; procedure, shortened: as §1
[13] = biological target: T2, Transient receptor potential cation channel subfamily A member 1; test: Agonist activity at TRPA1 isolated from human W138 cells expressed in HEK T-REx cells assessed as intracellular Ca2+ influx at 10 to 100 uM by Fluo-4 AM staining-based fluorescence analysis; assay type: cell-based; procedure, shortened: as §2
[14] = biological target: T3, Transient receptor potential cation channel subfamily V member 1; test: Competitive antagonist activity at […] Wistar rat DRG neurons assessed as inhibition of CAP-induced intracellular Ca2+ influx at 100 uM preincubated for 3 mins followed by CAP challenge; assay type: cell-based
Procedure, shortened: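 Primary DRG neurons from 4-week-old Wistar rats, collagenase-dissociated, cultured with NGF 24−36 h. Fluo-4 Ca2+ imaging with superfusion of 0.1 μM capsaicin and 100 μM compound.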

[15] = biological target: Transient receptor potential cation channel subfamily M member 8 (Mus musculus) (UniProt Q8R4D5); details: Dorsal root ganglion, HEK T-REx, 100 uM; remark: listed apart in the source
[16] = biological target: Transient receptor potential cation channel subfamily M member 8 (Mus musculus) (UniProt Q8R4D5); details: Dorsal root ganglion, HEK T-REx, 10 to 50 uM; remark: listed apart in the source
[17] = biological target: T4, Transient receptor potential cation channel subfamily M member 8; test: Competitive antagonist at TRPM8 isolated from mouse dorsal root ganglion cells expressed in HEK T-REx cells assessed as inhibition of menthol-induced intracellular Ca2+ influx by Schlid plot analysis

Question: Which results are given for `CC[C@H]1C[C@@H]2CN3CCc4c([nH]c5ccc(OC)cc45)[C@](C(=O)OC)(C2)[C@H]13` [VOACANGINE]?
Answer: Activity [1]: inactive; Activity [2]: 98%; Activity [3]: Active; IC50 [4]: 24 µM; inhibition ([4]; HEK-293T): Dose-dependent effect; inhibition [5]: inactive; inhibition [6]: Dose-dependent effect; IC50 [7]: 9 µM; inhibition [8]: inactive; inhibition [9]: Active; inhibition [10]: inactive; Activity [11]: inactive; Activity [12]: inactive; Activity [13]: inactive; inhibition [14]: Active; inhibition [15]: Active; inhibition [16]: inactive; Kb [17]: 7.94 µM

Source: ChEMBL document CHEMBL3108739, “Activation and inhibition of thermosensitive TRP channels by voacangine, an alkaloid present in Voacanga africana, an African tree” (J Nat Prod, 2014)
